Measurements: ChEMBL document CHEMBL4689842, “EUbOPEN Chemogenomics Library wave 1” (2021)

Tested on: Fibroblast
Experiment: Multiplex assay against human fibroblast
Assay type: toxicity, cell-based
Outline: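 Cells were classed with CellPathfinder machine-learning gating, first as Hoechst high-intensity objects or normal cells, then (normal cells) as healthy, pyknosed or fragmented nuclei, and finally (pyknosed cells) as mitotic or apoptotic. Staining of live cells at seeding used Hoechst33342, BioTracker Green Microtubule Cytoskeleton Dye, MitoTracker Red and Annexin V Alexa Fluor 680, with imaging on a CQ1 microscope at 37°C and 5% CO2 after compound addition. Tubulin, mitochondrial-mass and membrane-permeability phenotypes are per cents of healthy-nucleus cells.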

[1] = 12 h, 1 µM, compound concentration 1 uM, replicate 1
[2] = 12 h, 1 µM, compound concentration 1 uM, replicate 2
[3] = 12 h, 10 µM, compound concentration 10 uM, replicate 1
[4] = 12 h, 10 µM, compound concentration 10 uM, replicate 2
[5] = 24 h, 1 µM, compound concentration 1 uM, replicate 1
[6] = 24 h, 1 µM, compound concentration 1 uM, replicate 2
[7] = 24 h, 10 µM, compound concentration 10 uM, replicate 1
[8] = 24 h, 10 µM, compound concentration 10 uM, replicate 2
[9] = 48 h, 1 µM, compound concentration 1 uM, replicate 1
[10] = 48 h, 1 µM, compound concentration 1 uM, replicate 2
[11] = 48 h, 10 µM, compound concentration 10 uM, replicate 1
[12] = 48 h, 10 µM, compound concentration 10 uM, replicate 2

## COc1ccc(-c2ccc3ncc4c(c3c2)n(-c2ccc(N3CCNCC3)c(C(F)(F)F)c2)c(=O)n4C)cn1.O=C(O)/C=C\C(=O)O [BGT-226]
[1]
  Population Apoptotic (%): 67%
  Population Fragmented Nuclei (%): 34%
  Population Healthy Nuclei (%): 14%
  Population Hoechst High Intensity Objects (%): 14%
  Population Membrane Permeable-Phenotype (%): 26%
  Population Mitochondria Different-Phenotype (%): 33%
  Population Mitotic Cells (%): 32%
  Population Normal (%): 85%
  Population Pyknosed Nuclei (%): 50%
  Population Tubulin-Different-Phenotype (%): 93%
  Total Cell Count: 122
[2]
  Population Apoptotic (%): 81%
  Population Fragmented Nuclei (%): 24%
  Population Healthy Nuclei (%): 45%
  Population Hoechst High Intensity Objects (%): 17%
  Population Membrane Permeable-Phenotype (%): 70%
  Population Mitochondria Different-Phenotype (%): 94%
  Population Mitotic Cells (%): 18%
  Population Normal (%): 82%
  Population Pyknosed Nuclei (%): 29%
  Population Tubulin-Different-Phenotype (%): 94%
  Total Cell Count: 45
[3]
  Population Apoptotic (%): 62%
  Population Fragmented Nuclei (%): 27%
  Population Healthy Nuclei (%): 2%
  Population Hoechst High Intensity Objects (%): 14%
  Population Membrane Permeable-Phenotype (%): 50%
  Population Mitochondria Different-Phenotype (%): 0%
  Population Mitotic Cells (%): 37%
  Population Normal (%): 85%
  Population Pyknosed Nuclei (%): 69%
  Population Tubulin-Different-Phenotype (%): 0%
  Total Cell Count: 89
[4]
  Population Apoptotic (%): 100%
  Population Fragmented Nuclei (%): 70%
  Population Healthy Nuclei (%): 9%
  Population Hoechst High Intensity Objects (%): 62%
  Population Membrane Permeable-Phenotype (%): 24%
  Population Mitochondria Different-Phenotype (%): 32%
  Population Mitotic Cells (%): 0%
  Population Normal (%): 37%
  Population Pyknosed Nuclei (%): 19%
  Population Tubulin-Different-Phenotype (%): 24%
  Total Cell Count: 675
[5]
  Population Apoptotic (%): 69%
  Population Fragmented Nuclei (%): 45%
  Population Healthy Nuclei (%): 12%
  Population Hoechst High Intensity Objects (%): 18%
  Population Membrane Permeable-Phenotype (%): 58%
  Population Mitochondria Different-Phenotype (%): 16%
  Population Mitotic Cells (%): 30%
  Population Normal (%): 81%
  Population Pyknosed Nuclei (%): 41%
  Population Tubulin-Different-Phenotype (%): 50%
  Total Cell Count: 115
[6]
  Population Apoptotic (%): 83%
  Population Fragmented Nuclei (%): 20%
  Population Healthy Nuclei (%): 40%
  Population Hoechst High Intensity Objects (%): 30%
  Population Membrane Permeable-Phenotype (%): 66%
  Population Mitochondria Different-Phenotype (%): 91%
  Population Mitotic Cells (%): 16%
  Population Normal (%): 69%
  Population Pyknosed Nuclei (%): 40%
  Population Tubulin-Different-Phenotype (%): 91%
  Total Cell Count: 43
[7]
  Population Apoptotic (%): 58%
  Population Fragmented Nuclei (%): 23%
  Population Healthy Nuclei (%): 32%
  Population Hoechst High Intensity Objects (%): 26%
  Population Membrane Permeable-Phenotype (%): 38%
  Population Mitochondria Different-Phenotype (%): 0%
  Population Mitotic Cells (%): 41%
  Population Normal (%): 73%
  Population Pyknosed Nuclei (%): 44%
  Population Tubulin-Different-Phenotype (%): 52%
  Total Cell Count: 89
[8]
  Population Apoptotic (%): 100%
  Population Fragmented Nuclei (%): 79%
  Population Healthy Nuclei (%): 10%
  Population Hoechst High Intensity Objects (%): 64%
  Population Membrane Permeable-Phenotype (%): 69%
  Population Mitochondria Different-Phenotype (%): 60%
  Population Mitotic Cells (%): 0%
  Population Normal (%): 35%
  Population Pyknosed Nuclei (%): 9%
  Population Tubulin-Different-Phenotype (%): 60%
  Total Cell Count: 614
[9]
  Population Apoptotic (%): 84%
  Population Fragmented Nuclei (%): 55%
  Population Healthy Nuclei (%): 25%
  Population Hoechst High Intensity Objects (%): 38%
  Population Membrane Permeable-Phenotype (%): 58%
  Population Mitochondria Different-Phenotype (%): 11%
  Population Mitotic Cells (%): 15%
  Population Normal (%): 61%
  Population Pyknosed Nuclei (%): 19%
  Population Tubulin-Different-Phenotype (%): 47%
  Total Cell Count: 111
[10]
  Population Apoptotic (%): 62%
  Population Fragmented Nuclei (%): 28%
  Population Healthy Nuclei (%): 59%
  Population Hoechst High Intensity Objects (%): 27%
  Population Membrane Permeable-Phenotype (%): 19%
  Population Mitochondria Different-Phenotype (%): 19%
  Population Mitotic Cells (%): 37%
  Population Normal (%): 72%
  Population Pyknosed Nuclei (%): 11%
  Population Tubulin-Different-Phenotype (%): 85%
  Total Cell Count: 188
[11]
  Population Apoptotic (%): 66%
  Population Fragmented Nuclei (%): 57%
  Population Healthy Nuclei (%): 37%
  Population Hoechst High Intensity Objects (%): 42%
  Population Membrane Permeable-Phenotype (%): 50%
  Population Mitochondria Different-Phenotype (%): 4%
  Population Mitotic Cells (%): 33%
  Population Normal (%): 57%
  Population Pyknosed Nuclei (%): 4%
  Population Tubulin-Different-Phenotype (%): 58%
  Total Cell Count: 111
[12]
  Population Apoptotic (%): 25%
  Population Fragmented Nuclei (%): 75%
  Population Healthy Nuclei (%): 17%
  Population Hoechst High Intensity Objects (%): 44%
  Population Membrane Permeable-Phenotype (%): 44%
  Population Mitochondria Different-Phenotype (%): 33%
  Population Mitotic Cells (%): 75%
  Population Normal (%): 55%
  Population Pyknosed Nuclei (%): 7%
  Population Tubulin-Different-Phenotype (%): 55%
  Total Cell Count: 94
